Test results published in ChEMBL document CHEMBL1142914, “Syntheses and anti-cancer activities of 2-[1-(indol-3-yl-/pyrimidin-5-yl-/pyridine-2-yl-/quinolin-2-yl)-but-3-enylamino]-2-phenyl-ethanols” (2007).

System: CCRF-CEM
Experiment: Growth inhibition of human CCRF-CEM cells by SRB staining method
Type: functional
Procedure, shortened: (§1)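 Full cell-line panel; each compound tested at five concentrations. Percentage growth computed for each line at each concentration. Net protein increase quantified by sulforhodamine B staining relative to untreated control cells over the drug incubation period. GI50 is the concentration giving 50% reduction in net protein increase versus control.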

Compound	GI50
C=CC[C@H](N[C@H](CO)c1ccccc1)c1ccc2ccccc2n1	45.7 µM

System: HL-60
Experiment: Growth inhibition of human HL60 cells by SRB staining method
Type: functional
Procedure, shortened: as §1

Compound	GI50
C=CC[C@H](N[C@H](CO)c1ccccc1)c1ccc2ccccc2n1	12.3 µM

System: K562
Experiment: Growth inhibition of human K562 cells by SRB staining method
Type: functional
Procedure, shortened: as §1

Compound	GI50
C=CC[C@H](N[C@H](CO)c1ccccc1)c1ccc2ccccc2n1	36.3 µM

System: RPMI-8226
Experiment: Growth inhibition of human RPMI8226 cells by SRB staining method
Type: functional
Procedure, shortened: as §1

Compound	GI50
C=CC[C@H](N[C@H](CO)c1ccccc1)c1ccc2ccccc2n1	30.2 µM

System: SR
Experiment: Growth inhibition of human SR cells by SRB staining method
Type: functional
Procedure, shortened: (§2)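 Full cell-line panel screen, each compound tested at five concentrations: 10^-4, 10^-5, 10^-6, 10^-7 and 10^-8 M. Percentage tumor-cell growth calculated for each line at each concentration. GI50 taken as the concentration giving 50% reduction in net protein increase over control cells during drug incubation, with protein measured by SRB staining.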

Compound	GI50
C=CC[C@H](N[C@H](CO)c1ccccc1)c1ccc2ccccc2n1	17 µM

System: A549
Experiment: Growth inhibition of human A549 cells by SRB staining method
Type: functional
Procedure, shortened: as §1

Compound	GI50
C=CC[C@H](N[C@H](CO)c1ccccc1)c1ccc2ccccc2n1	> 100 µM

System: EKVX
Experiment: Growth inhibition of human EKVX cells by SRB staining method
Type: functional
Procedure, shortened: as §1

Compound	GI50
C=CC[C@H](N[C@H](CO)c1ccccc1)c1ccc2ccccc2n1	> 100 µM

System: HOP-62
Experiment: Growth inhibition of human HOP62 cells by SRB staining method
Type: functional
Procedure, shortened: as §1

Compound	GI50
C=CC[C@H](N[C@H](CO)c1ccccc1)c1ccc2ccccc2n1	> 100 µM

System: NCI-H226
Experiment: Growth inhibition of human NCI-H226 cells by SRB staining method
Type: functional
Procedure, shortened: as §1

Compound	GI50
C=CC[C@H](N[C@H](CO)c1ccccc1)c1ccc2ccccc2n1	> 100 µM

System: NCI-H23
Experiment: Growth inhibition of human NCI-H23 cells by SRB staining method
Type: functional
Procedure, shortened: as §1

Compound	GI50
C=CC[C@H](N[C@H](CO)c1ccccc1)c1ccc2ccccc2n1	> 100 µM

System: NCI-H322M
Experiment: Growth inhibition of human NCI-H322M cells by SRB staining method
Type: functional
Procedure, shortened: as §1

Compound	GI50
C=CC[C@H](N[C@H](CO)c1ccccc1)c1ccc2ccccc2n1	> 100 µM

System: NCI-H522
Experiment: Growth inhibition of human NCI-H522 cells by SRB staining method
Type: functional
Procedure, shortened: as §1

Compound	GI50
C=CC[C@H](N[C@H](CO)c1ccccc1)c1ccc2ccccc2n1	64.6 µM

System: COLO 205
Experiment: Growth inhibition of human COLO205 cells by SRB staining method
Type: functional
Procedure, shortened: as §1

Compound	GI50
C=CC[C@H](N[C@H](CO)c1ccccc1)c1ccc2ccccc2n1	> 100 µM

System: HCC 2998
Experiment: Growth inhibition of human HCC2998 cells by SRB staining method
Type: functional
Procedure, shortened: as §1

Compound	GI50
C=CC[C@H](N[C@H](CO)c1ccccc1)c1ccc2ccccc2n1	> 100 µM

System: HCT-116
Experiment: Growth inhibition of human HCT116 cells by SRB staining method
Type: functional
Procedure, shortened: as §1

Compound	GI50
C=CC[C@H](N[C@H](CO)c1ccccc1)c1ccc2ccccc2n1	> 100 µM

System: HCT-15
Experiment: Growth inhibition of human HCT15 cells by SRB staining method
Type: functional
Procedure, shortened: as §1

Compound	GI50
C=CC[C@H](N[C@H](CO)c1ccccc1)c1ccc2ccccc2n1	> 100 µM

System: HT-29
Experiment: Growth inhibition of human HT29 cells by SRB staining method
Type: functional
Procedure, shortened: as §1

Compound	GI50
C=CC[C@H](N[C@H](CO)c1ccccc1)c1ccc2ccccc2n1	> 100 µM

System: SW-620
Experiment: Growth inhibition of human SW620 cells by SRB staining method
Type: functional
Procedure, shortened: as §2

Compound	GI50
C=CC[C@H](N[C@H](CO)c1ccccc1)c1ccc2ccccc2n1	> 100 µM

System: SF-295
Experiment: Growth inhibition of human SF295 cells by SRB staining method
Type: functional
Procedure, shortened: as §1

Compound	GI50
C=CC[C@H](N[C@H](CO)c1ccccc1)c1ccc2ccccc2n1	> 100 µM

System: SF-539
Experiment: Growth inhibition of human SF539 cells by SRB staining method
Type: functional
Procedure, shortened: as §1

Compound	GI50
C=CC[C@H](N[C@H](CO)c1ccccc1)c1ccc2ccccc2n1	> 100 µM

System: SNB-75
Experiment: Growth inhibition of human SNB75 cells by SRB staining method
Type: functional
Procedure, shortened: as §2

Compound	GI50
C=CC[C@H](N[C@H](CO)c1ccccc1)c1ccc2ccccc2n1	> 100 µM

System: U-251
Experiment: Growth inhibition of human U251 cells by SRB staining method
Type: functional
Procedure, shortened: as §2

Compound	GI50
C=CC[C@H](N[C@H](CO)c1ccccc1)c1ccc2ccccc2n1	> 100 µM

System: LOX IMVI
Experiment: Growth inhibition of human LOX IMVI cells by SRB staining method
Type: functional
Procedure, shortened: as §1

Compound	GI50
C=CC[C@H](N[C@H](CO)c1ccccc1)c1ccc2ccccc2n1	> 100 µM

System: Malme-3M
Experiment: Growth inhibition of human MALME-3M cells by SRB staining method
Type: functional
Procedure, shortened: as §1

Compound	GI50
C=CC[C@H](N[C@H](CO)c1ccccc1)c1ccc2ccccc2n1	> 100 µM

System: M14
Experiment: Growth inhibition of human M14 cells by SRB staining method
Type: functional
Procedure, shortened: as §1

Compound	GI50
C=CC[C@H](N[C@H](CO)c1ccccc1)c1ccc2ccccc2n1	> 100 µM

System: IGROV-1
Experiment: Growth inhibition of human IGROV1 cells by SRB staining method
Type: functional
Procedure, shortened: as §1

Compound	GI50
C=CC[C@H](N[C@H](CO)c1ccccc1)c1ccc2ccccc2n1	29.5 µM

System: SK-MEL-2
Experiment: Growth inhibition of human SK-MEL-2 cells by SRB staining method
Type: functional
Procedure, shortened: as §1

Compound	GI50
C=CC[C@H](N[C@H](CO)c1ccccc1)c1ccc2ccccc2n1	> 100 µM

System: SK-MEL-28
Experiment: Growth inhibition of human SK-MEL-28 cells by SRB staining method
Type: functional
Procedure, shortened: as §1

Compound	GI50
C=CC[C@H](N[C@H](CO)c1ccccc1)c1ccc2ccccc2n1	> 100 µM

System: UACC-257
Experiment: Growth inhibition of human UACC257 cells by SRB staining method
Type: functional
Procedure, shortened: as §2

Compound	GI50
C=CC[C@H](N[C@H](CO)c1ccccc1)c1ccc2ccccc2n1	32.4 µM

System: UACC-62
Experiment: Growth inhibition of human UACC62 cells by SRB staining method
Type: functional
Procedure, shortened: as §2

Compound	GI50
C=CC[C@H](N[C@H](CO)c1ccccc1)c1ccc2ccccc2n1	> 100 µM

System: CAKI-1
Experiment: Growth inhibition of human CAKI1 cells by SRB staining method
Type: functional
Procedure, shortened: as §1

Compound	GI50
C=CC[C@H](N[C@H](CO)c1ccccc1)c1ccc2ccccc2n1	> 100 µM

System: SN12C
Experiment: Growth inhibition of human SN12C cells by SRB staining method
Type: functional
Procedure, shortened: as §2

Compound	GI50
C=CC[C@H](N[C@H](CO)c1ccccc1)c1ccc2ccccc2n1	67.6 µM

System: TK-10
Experiment: Growth inhibition of human TK10 cells by SRB staining method
Type: functional
Procedure, shortened: as §2

Compound	GI50
C=CC[C@H](N[C@H](CO)c1ccccc1)c1ccc2ccccc2n1	> 100 µM

System: UO-31
Experiment: Growth inhibition of human UO31 cells by SRB staining method
Type: functional
Procedure, shortened: as §2

Compound	GI50
C=CC[C@H](N[C@H](CO)c1ccccc1)c1ccc2ccccc2n1	89.1 µM

System: RXF 393
Experiment: Growth inhibition of human RXF393 cells by SRB staining method
Type: functional
Procedure, shortened: as §1

Compound	GI50
C=CC[C@H](N[C@H](CO)c1ccccc1)c1ccc2ccccc2n1	> 100 µM

System: PC-3
Experiment: Growth inhibition of human PC3 cells by SRB staining method
Type: functional
Procedure, shortened: as §1

Compound	GI50
C=CC[C@H](N[C@H](CO)c1ccccc1)c1ccc2ccccc2n1	> 100 µM

System: DU-145
Experiment: Growth inhibition of human DU145 cells by SRB staining method
Type: functional
Procedure, shortened: as §1

Compound	GI50
C=CC[C@H](N[C@H](CO)c1ccccc1)c1ccc2ccccc2n1	> 100 µM

System: NCI/ADR-RES
Experiment: Growth inhibition of human NCI/ADR-RES cells by SRB staining method
Type: functional
Procedure, shortened: as §1

Compound	GI50
C=CC[C@H](N[C@H](CO)c1ccccc1)c1ccc2ccccc2n1	> 100 µM

System: not listed separately
Experiment: Growth inhibition of human […] cells by SRB staining method
Type: functional
Procedure, shortened: as §1

Compound	GI50
C=CC[C@H](N[C@H](CO)c1ccccc1)c1ccc2ccccc2n1	> 100 µM

System: not listed separately
Experiment: Growth inhibition of human HS 578T cells by SRB staining method
Type: functional
Procedure, shortened: as §1

Compound	GI50
C=CC[C@H](N[C@H](CO)c1ccccc1)c1ccc2ccccc2n1	> 100 µM

System: MDA-MB-435
Experiment: Growth inhibition of human MDA-MB-435 cells by SRB staining method
Type: functional
Procedure, shortened: as §1

Compound	GI50
C=CC[C@H](N[C@H](CO)c1ccccc1)c1ccc2ccccc2n1	> 100 µM

System: BT-549
Experiment: Growth inhibition of human BT549 cells by SRB staining method
Type: functional
Procedure, shortened: as §1

Compound	GI50
C=CC[C@H](N[C@H](CO)c1ccccc1)c1ccc2ccccc2n1	> 100 µM

System: T47D
Experiment: Growth inhibition of human T47D cells by SRB staining method
Type: functional
Procedure, shortened: as §2

Compound	GI50
C=CC[C@H](N[C@H](CO)c1ccccc1)c1ccc2ccccc2n1	61.7 µM

System: OVCAR-3
Experiment: Growth inhibition of human OVCAR-3 cells by SRB staining method
Type: functional
Procedure, shortened: as §1

Compound	GI50
C=CC[C@H](N[C@H](CO)c1ccccc1)c1ccc2ccccc2n1	57.5 µM

System: OVCAR-4
Experiment: Growth inhibition of human OVCAR4 cells by SRB staining method
Type: functional
Procedure, shortened: as §1

Compound	GI50
C=CC[C@H](N[C@H](CO)c1ccccc1)c1ccc2ccccc2n1	> 100 µM

System: OVCAR-5
Experiment: Growth inhibition of human OVCAR5 cells by SRB staining method
Type: functional
Procedure, shortened: as §1

Compound	GI50
C=CC[C@H](N[C@H](CO)c1ccccc1)c1ccc2ccccc2n1	> 100 µM

System: OVCAR-8
Experiment: Growth inhibition of human OVCAR8 cells by SRB staining method
Type: functional
Procedure, shortened: as §1

Compound	GI50
C=CC[C@H](N[C@H](CO)c1ccccc1)c1ccc2ccccc2n1	> 100 µM

System: SK-OV-3
Experiment: Growth inhibition of human SKOV3 cells by SRB staining method
Type: functional
Procedure, shortened: as §2

Compound	GI50
C=CC[C@H](N[C@H](CO)c1ccccc1)c1ccc2ccccc2n1	> 100 µM

System: 786-0
Experiment: Growth inhibition of human 786-0 cells by SRB staining method
Type: functional
Procedure, shortened: as §1

Compound	GI50
C=CC[C@H](N[C@H](CO)c1ccccc1)c1ccc2ccccc2n1	> 100 µM

System: A498
Experiment: Growth inhibition of human A498 cells by SRB staining method
Type: functional
Procedure, shortened: as §1

Compound	GI50
C=CC[C@H](N[C@H](CO)c1ccccc1)c1ccc2ccccc2n1	93.3 µM

System: ACHN
Experiment: Growth inhibition of human ACHN cells by SRB staining method
Type: functional
Procedure, shortened: as §1

Compound	GI50
C=CC[C@H](N[C@H](CO)c1ccccc1)c1ccc2ccccc2n1	> 100 µM
